Data taken from ChEMBL document CHEMBL1145421, “Discovery of novel antitumor antimitotic agents that also reverse tumor resistance” (J Med Chem, 2007).
Activity calls are given as the source filed them. The calls are words filed in the database; no cut-off is given here.

Experiments:
NCI/ADR-RES = assay: Growth inhibition of NCI/ADR-RES cells; format: functional; details: Homo sapiens
MDA-MB-231 = assay: Growth inhibition of MDA-MB-231 cells; format: functional; details: Homo sapiens
Hs-578T = assay: Growth inhibition of HS578T cells; format: functional; details: Homo sapiens
MDA-MB-435 = assay: Growth inhibition of MDA-MB-435 cells; format: functional; details: Homo sapiens
BT-549 = assay: Growth inhibition of BT549 cells; format: functional; details: Homo sapiens
T47D = assay: Growth inhibition of T47D cells; format: functional; details: Homo sapiens
MDA-N = assay: Growth inhibition of MDA-N cells; format: functional; details: Homo sapiens
[1] = Cytotoxicity against human T24 cells after 48 hrs by SRB binding assay; format: cell-based; details: T-24, 48 h
CCRF-CEM = assay: Growth inhibition of CCRF-CEM cells; format: functional; details: Homo sapiens
HL-60 [2] = assay: Growth inhibition of HL60 cells; format: functional; details: Homo sapiens
K562 = assay: Growth inhibition of K562 cells; format: functional; details: Homo sapiens
MOLT-4 = assay: Growth inhibition of MOLT4 cells; format: functional; details: Homo sapiens
RPMI-8226 = assay: Growth inhibition of RPMI8226 cells; format: functional; details: Homo sapiens
SR = assay: Growth inhibition of SR cells; format: functional; details: Homo sapiens
A549 = assay: Growth inhibition of A549 cells; format: functional; details: Homo sapiens
EKVX = assay: Growth inhibition of EKVX cells; format: functional; details: Homo sapiens
HOP-92 = assay: Growth inhibition of HOP92 cells; format: functional; details: Homo sapiens
NCI-H226 = assay: Growth inhibition of NCI-H226 cells; format: functional; details: Homo sapiens
NCI-H23 = assay: Growth inhibition of NCI-H23 cells; format: functional; details: Homo sapiens
[3] = Growth inhibition of NCI-H322 cells; format: functional; details: Homo sapiens
NCI-H460 = assay: Growth inhibition of NCI-H460 cells; format: functional; details: Homo sapiens
NCI-H522 = assay: Growth inhibition of NCI-H522 cells; format: functional; details: Homo sapiens
COLO 205 = assay: Growth inhibition of COLO205 cells; format: functional; details: Homo sapiens
HCC 2998 = assay: Growth inhibition of HCC2998 cells; format: functional; details: Homo sapiens
HCT-116 = assay: Growth inhibition of HCT116 cells; format: functional; details: Homo sapiens
HCT-15 = assay: Growth inhibition of HCT15 cells; format: functional; details: Homo sapiens
HT-29 = assay: Growth inhibition of HT29 cells; format: functional; details: Homo sapiens
KM12 = assay: Growth inhibition of KM12 cells; format: functional; details: Homo sapiens
SW-620 = assay: Growth inhibition of SW620 cells; format: functional; details: Homo sapiens
SF-268 = assay: Growth inhibition of SF268 cells; format: functional; details: Homo sapiens
SF-295 = assay: Growth inhibition of SF295 cells; format: functional; details: Homo sapiens
SF-539 = assay: Growth inhibition of SF539 cells; format: functional; details: Homo sapiens
SNB-19 = assay: Growth inhibition of SNB19 cells; format: functional; details: Homo sapiens
SNB-75 = assay: Growth inhibition of SNB75 cells; format: functional; details: Homo sapiens
U-251 = assay: Growth inhibition of U251 cells; format: functional; details: Homo sapiens
[4] = Growth inhibition of LOX IMV1 cells; format: functional; details: Homo sapiens
Malme-3M = assay: Growth inhibition of MALME-3M cells; format: functional; details: Homo sapiens
M14 = assay: Growth inhibition of M14 cells; format: functional; details: Homo sapiens
SK-MEL-2 = assay: Growth inhibition of SK-MEL-2 cells; format: functional; details: Homo sapiens
SK-MEL-28 = assay: Growth inhibition of SK-MEL-28 cells; format: functional; details: Homo sapiens
SK-MEL-5 = assay: Growth inhibition of SK-MEL-5 cells; format: functional; details: Homo sapiens
UACC-257 = assay: Growth inhibition of UACC257 cells; format: functional; details: Homo sapiens
UACC-62 = assay: Growth inhibition of UACC62 cells; format: functional; details: Homo sapiens
IGROV-1 = assay: Growth inhibition of IGROV1 cells; format: functional; details: Homo sapiens
OVCAR-3 = assay: Growth inhibition of OVCAR-3 cells; format: functional; details: Homo sapiens
OVCAR-4 = assay: Growth inhibition of OVCAR4 cells; format: functional; details: Homo sapiens
OVCAR-5 = assay: Growth inhibition of OVCAR5 cells; format: functional; details: Homo sapiens
OVCAR-8 = assay: Growth inhibition of OVCAR8 cells; format: functional; details: Homo sapiens
SK-OV-3 = assay: Growth inhibition of SKOV3 cells; format: functional; details: Homo sapiens
786-0 = assay: Growth inhibition of 786-0 cells; format: functional; details: Homo sapiens
A498 = assay: Growth inhibition of A498 cells; format: functional; details: Homo sapiens
ACHN = assay: Growth inhibition of ACHN cells; format: functional; details: Homo sapiens
CAKI-1 = assay: Growth inhibition of CAKI1 cells; format: functional; details: Homo sapiens
RXF 393 = assay: Growth inhibition of RXF393 cells; format: functional; details: Homo sapiens
SN12C = assay: Growth inhibition of SN12C cells; format: functional; details: Homo sapiens
TK-10 = assay: Growth inhibition of TK10 cells; format: functional; details: Homo sapiens
UO-31 = assay: Growth inhibition of UO31 cells; format: functional; details: Homo sapiens
PC-3 = assay: Growth inhibition of PC3 cells; format: functional; details: Homo sapiens
DU-145 = assay: Growth inhibition of DU145 cells; format: functional; details: Homo sapiens
MCF7 [5] = assay: Growth inhibition of MCF7 cells; format: functional; details: Homo sapiens
MCF7 [6] = assay: Cytotoxicity against human MCF7 cells after 48 hrs by SRB binding assay; format: functional, cell-based; details: MCF7, 48 h
Procedure, shortened: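 Drug-sensitive MCF-7 cells seeded at ~15% confluency and allowed 24 h recovery. Exposed 48 h to graded concentrations. Survival measured by SRB binding as % decrease versus ethanol-vehicle controls, mean of triplicate wells.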

[7] = Cytotoxicity against Pgp overexpressing human NCI/ADR cells after 48 hrs by SRB binding assay; format: functional, cell-based; details: NCI/ADR-RES
Procedure, shortened: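 NCI/ADR (Pgp-overexpressing) cells seeded at ~15% confluency and allowed 24 h to attach. Exposed 48 h to graded concentrations, as solubility allowed, without vinblastine. Survival measured by sulforhodamine B binding as % decrease in SRB binding versus ethanol-vehicle controls, mean of three wells per condition.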

[8] = Cytotoxicity against MRP1 overexpressing human MCF7/VP cells after 48 hrs by SRB binding assay; format: functional, cell-based
Procedure, shortened: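 MCF-7/VP (MRP1-expressing, Pgp-negative) cells seeded at ~15% confluency and allowed 24 h to attach. Exposed 48 h to graded concentrations without vincristine. Survival measured by SRB binding versus ethanol controls.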

MCF7 [9] = assay: Growth inhibition of Pgp deficient MCF7 cells expressing MRP1; format: functional, cell-based; details: Homo sapiens
Procedure, shortened: (§1)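 NCI/ADR (Pgp-overexpressing) or MCF-7/VP (MRP1-expressing, Pgp-negative) cells were seeded at about 15% confluency and allowed to attach for 24 h. They were then exposed for 48 h to varying compound concentrations, limited by solubility, without added vinca drug. Survival was read by sulforhodamine B binding against ethanol solvent controls. Each value is the mean of three equally treated wells.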

[10] = Growth inhibition of NCI/ADR cells expressing Pgp/MRP1; format: functional, cell-based; details: Homo sapiens, NCI/ADR-RES; procedure, shortened: as §1
[11] = Growth inhibition of Pgp deficient MCF7/VP cells expressing MRP1; format: functional, cell-based; details: Homo sapiens; procedure, shortened: as §1
HL-60 [12] = assay: Cell cycle arrest in HL60 cells assessed as accumulation in G0/G1 phase at 6 uM; format: functional, Homo sapiens
Procedure, shortened: (§2)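 HL-60 cells exposed 24 or 48 h to drug or ethanol vehicle. Nuclei prepared by detergent-trypsin method: citrate/sucrose/DMSO buffer, trypsin, then trypsin inhibitor plus RNase A, then propidium iodide with spermine, 30 min at 4 °C. Filtered, resuspended, DNA content measured by flow cytometry. Percentages given for G0/G1, S and G2/M. Mean ± SEM.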

HL-60 [13] = assay: Cell cycle arrest in HL60 cells assessed as accumulation in S phase at 6 uM; format: functional, Homo sapiens; procedure, shortened: as §2
HL-60 [14] = assay: Cell cycle arrest in HL60 cells assessed as accumulation in […] phase at 6 uM; format: functional, Homo sapiens; procedure, shortened: as §2
A10 [15] = assay: Induction of microtubule loss in rat A10 cells after 24 hrs; format: functional, cell-based
Procedure, shortened: (§3)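 Rat A-10 smooth muscle cells were grown to near confluency on glass coverslips and treated for 24 h, with ethanol as control. Microtubules were stained by indirect immunofluorescence using monoclonal anti-β-tubulin and a fluorescein-conjugated anti-mouse IgG, then imaged by confocal laser scanning microscopy.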

NIH3T3 = assay: Induction of microtubule loss in NIH/3T3 cells after 24 hrs; format: functional, cell-based; details: Mus musculus
MCF7 [16] = assay: Induction of microtubule loss in MCF7 cells after 24 hrs; format: functional, cell-based; details: Homo sapiens
MCF7 [17] = assay: Effect on Waf1 protein expression in MCF7 cells after 24 hrs; format: functional, cell-based; details: Homo sapiens
Procedure, shortened: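 MCF-7 cells exposed 24 h to the indicated concentrations or ethanol control. Cells lysed and protein levels assessed by Western blot. One of two similar experiments.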

A10 [18] = assay: Induction of microtubule depolymerization in rat A10 cells at 10 uM; format: functional, cell-based; procedure, shortened: as §3
A10 [19] = assay: Prevention of paracrystal formation in rat A10 cells at 10 uM; format: functional, cell-based
Bos taurus = organism: Bos taurus; assay: Reduction of bovine brain tubulin polymerization
Procedure, shortened: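 Bovine brain tubulin was purified by three assembly/disassembly cycles followed by ion exchange. Tubulin at 67 μM (2.5 mg/mL) in 1 M glutamate, pH 6.6, with 4% DMSO was preincubated with compound (2–20 μM) or ethanol for 15 min at 0 °C. Then 0.5 mM GTP was added, samples were warmed to 37 °C, and A340 was followed for about 60 min.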

GI50 (MDA-MB-231): 595 nM
GI50 (MDA-MB-435): 10.1 nM
GI50 (BT-549): > 1000 nM
GI50 (T47D): 563 nM
GI50 (CCRF-CEM): 58 nM
GI50 (HL-60 [2]): 64.7 nM
GI50 (K562): 84.6 nM
GI50 (MOLT-4): 285 nM
GI50 (RPMI-8226): 439 nM
GI50 (A549): 173 nM
GI50 (NCI-H226): 195 nM
GI50 (NCI-H23): 278 nM
GI50 (NCI-H460): 162 nM
GI50 (NCI-H522): 47.7 nM
GI50 (COLO 205): 190 nM
GI50 (HCC 2998): 317 nM
GI50 (HCT-116): 286 nM
GI50 (HCT-15): 127 nM
GI50 (HT-29): 281 nM
GI50 (SW-620): 236 nM
GI50 (U-251): 144 nM
GI50 (SK-MEL-2): 381 nM
GI50 (SK-MEL-28): > 1000 nM
GI50 (SK-MEL-5): 61.1 nM
GI50 (OVCAR-3): 28.8 nM
GI50 (OVCAR-4): 821 nM
GI50 (OVCAR-5): > 1000 nM
GI50 (OVCAR-8): 364 nM
GI50 (SK-OV-3): 506 nM
GI50 (786-0): 254 nM
GI50 (ACHN): 728 nM
GI50 (PC-3): 47.9 nM
GI50 (DU-145): 224 nM
GI50 (MCF7 [5]): 118 nM
IC50 (MCF7 [9]): 280 nM
Activity (Bos taurus): Dose-dependent effect
SMILES: COc1cc(CCc2cn(Cc3ccccc3)c3nc(N)nc(C)c23)cc(OC)c1OC
GI50 (NCI/ADR-RES): 145 nM
GI50 (Hs-578T): 283 nM
GI50 (MDA-N): < 10 nM
IC50 [1]: 280 nM
GI50 (SR): 31.4 nM
GI50 (EKVX): 424 nM
GI50 (HOP-92): 467 nM
GI50 [3]: 581 nM
GI50 (KM12): 194 nM
GI50 (SF-268): 669 nM
GI50 (SF-295): 41.8 nM
GI50 (SF-539): 74.5 nM
GI50 (SNB-19): 273 nM
GI50 (SNB-75): 358 nM
GI50 [4]: 250 nM
GI50 (Malme-3M): 283 nM
GI50 (M14): 77 nM
GI50 (UACC-257): 80.2 nM
GI50 (UACC-62): 39.9 nM
GI50 (IGROV-1): 61.1 nM
GI50 (A498): 136 nM
GI50 (CAKI-1): 366 nM
GI50 (RXF 393): 134 nM
GI50 (SN12C): 537 nM
GI50 (TK-10): 961 nM
GI50 (UO-31): 347 nM
IC50 (MCF7 [6]): 300 nM
IC50 [7]: 250 nM
IC50 [8]: 250 nM
IC50 [10]: 350 nM
IC50 [11]: 180 nM
Activity (HL-60 [12]): 80%
Activity (HL-60 [13]): 10.3%
Activity (HL-60 [14]): 9.7%
Activity (A10 [15]): Dose-dependent effect
Activity (NIH3T3): Active
Activity (MCF7 [16]): Active
Activity (MCF7 [17]): Active
Activity (A10 [18]): Active
Activity (A10 [19]): inactive
